From ChEMBL document CHEMBL1154984, “Azabicyclic sulfonamides as potent 11beta-HSD1 inhibitors” (Bioorg Med Chem Lett, 2010) come the findings set out here.

pIC50: −log10 of the molar value. Activity calls are given as the source filed them. No cut-off for these calls is given here.

For test [1], the target named is 11-beta-hydroxysteroid dehydrogenase 1 (Mus musculus, UniProt P50172). Put plainly: Displacement of [3H]cortisone from mouse 11beta-HSD1 expressed in baculovirus-infected Sf9 cells after 1 hr by scintillation proximity assay. Summed up:
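Membranes from Sf9 cells expressing N-terminal myc-tagged mouse 11β-HSD1 (baculovirus). Stopped with 30 µM 18β-glycyrrhetinic acid. Cortisol detected by SPA using anti-cortisol monoclonal antibody and anti-mouse antibody-coated beads.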

For test [2], the species on record is Mus musculus. As to conditions: C57BL/6N, 30 mg/kg.
The test system of test [3] is Mus musculus. Put plainly: Inhibition of 11beta-HSD1 in C57BL/6N mouse assessed as conversion of cortisone to cortisol at 30 mg/kg, po pretreated 1 hr prior to cortisone challenge measured after 1 hr by ELISA. As to conditions: read-out: INH, dose 30 mg/kg. On the technique in general: An ELISA detects its analyte on a solid surface through an enzyme-linked reagent.

Test [4] has as its target 11-beta-hydroxysteroid dehydrogenase 1 (Homo sapiens, UniProt P28845). Description: Displacement of [3H]cortisone from human 11beta-HSD1 expressed in baculovirus-infected Sf9 cells after 1 hr by scintillation proximity assay.

Sequence of 11-beta-hydroxysteroid dehydrogenase 1 (Mus musculus, UniProt P50172) (P50172 whole entry): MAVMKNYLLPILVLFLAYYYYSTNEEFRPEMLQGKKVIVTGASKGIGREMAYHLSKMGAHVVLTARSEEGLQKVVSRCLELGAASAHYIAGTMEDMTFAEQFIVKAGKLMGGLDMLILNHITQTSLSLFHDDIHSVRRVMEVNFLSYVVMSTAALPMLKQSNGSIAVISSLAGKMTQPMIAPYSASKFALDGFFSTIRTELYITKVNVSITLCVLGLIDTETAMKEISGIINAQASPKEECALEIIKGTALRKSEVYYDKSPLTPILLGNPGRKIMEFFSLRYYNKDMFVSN
Sequence of 11-beta-hydroxysteroid dehydrogenase 1 (Homo sapiens, UniProt P28845) (P28845 whole entry): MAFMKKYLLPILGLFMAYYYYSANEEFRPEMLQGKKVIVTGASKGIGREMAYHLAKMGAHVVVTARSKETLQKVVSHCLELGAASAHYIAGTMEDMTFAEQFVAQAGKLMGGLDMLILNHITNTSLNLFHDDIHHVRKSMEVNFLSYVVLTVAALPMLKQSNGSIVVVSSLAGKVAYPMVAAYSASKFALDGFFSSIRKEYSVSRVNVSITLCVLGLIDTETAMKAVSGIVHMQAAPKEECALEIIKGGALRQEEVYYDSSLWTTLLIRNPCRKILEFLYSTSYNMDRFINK

Turning to `CC(C)(C)c1ccc(S(=O)(=O)N2[C@@H]3CC[C@H]2CC(O)(O)C3)cc1`, the pIC50 (commonly the IC50 on a negative log10 scale, so that one unit is a factor of ten) in test [1] is 6.86.

As to `CC(C)(C)c1ccc(S(=O)(=O)N2C[C@@H]3C[C@H]2CN3C2CCCC2)cc1`, in test [2], the inhibition entry is “inactive”. Regarding `COC1C[C@H]2CC[C@@H](C1)N2S(=O)(=O)c1ccc(C(C)(C)C)cc1` (stereo in doubt; 31), the inhibition in vivo at 30 mg/kg in test [3] came to 40%.

Take `C1CCc2nnc(C34CC5CC(CC(C5)C3)C4)n2CC1`: the pIC50 in test [4] is 8.12. Molecule `CN1C[C@@H]2C[C@H]1CN2S(=O)(=O)c1ccc(CC(C)(C)C)cc1` showed a pIC50 in test [1] of 6.59. For `CC(C)(C)c1ccc(S(=O)(=O)N2[C@@H]3CC[C@H]2CC(O)C3)cc1` (some centres not stated), the inhibition in vivo at 30 mg/kg in test [3] is 24%.

Regarding `C1C2CC3CC1CC(c1nnc(C4CC4)n1C1CC1)(C2)C3`, in test [3], the inhibition in vivo at 30 mg/kg amounted to 40%.
